Assay outcomes (PubChem BioAssay)
Only some compounds are listed: those with a hit (about 2.3% of all), similar ones and a draw of the others.
TRPC4 inh – blocks the mouse TRPC4 cation channel. Q9QUQ5. HEK293 TRPC4beta/mu-opioid, DAMGO-evoked Fluo4 calcium flux; hits give low values. B-score at 10 µM. 300,000 tested, 0.39% active;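 active means B-score over 3 SD under the library average, no early fluorescence shift, positive overall ratio signal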
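Assay system: TRPC4beta/mu-opioid receptor HEK293 cell line; compound dosing: single concentration per test compound; detection: Fluo4 Ca2+ flux fluorescence; evaluation: per-well B score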
TRPC6 inh – inhibitors of mouse TRPC6 channel; Q61143; AID 2553; 310,000 tested, 1.1% active; HEK293-TRPC6, membrane potential dye, ACh-evoked depolarization; hits give low values; B-score at 10 µM;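 active means B-score under library mean minus 3 SD, initial fluorescence not abnormally high, positive integrated signal ratio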;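 further: B-score derived from integrated fluorescence ratio over the kinetic read; more negative B-score means stronger inhibition of depolarization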
Target sequence (Q61143 whole entry, looked up): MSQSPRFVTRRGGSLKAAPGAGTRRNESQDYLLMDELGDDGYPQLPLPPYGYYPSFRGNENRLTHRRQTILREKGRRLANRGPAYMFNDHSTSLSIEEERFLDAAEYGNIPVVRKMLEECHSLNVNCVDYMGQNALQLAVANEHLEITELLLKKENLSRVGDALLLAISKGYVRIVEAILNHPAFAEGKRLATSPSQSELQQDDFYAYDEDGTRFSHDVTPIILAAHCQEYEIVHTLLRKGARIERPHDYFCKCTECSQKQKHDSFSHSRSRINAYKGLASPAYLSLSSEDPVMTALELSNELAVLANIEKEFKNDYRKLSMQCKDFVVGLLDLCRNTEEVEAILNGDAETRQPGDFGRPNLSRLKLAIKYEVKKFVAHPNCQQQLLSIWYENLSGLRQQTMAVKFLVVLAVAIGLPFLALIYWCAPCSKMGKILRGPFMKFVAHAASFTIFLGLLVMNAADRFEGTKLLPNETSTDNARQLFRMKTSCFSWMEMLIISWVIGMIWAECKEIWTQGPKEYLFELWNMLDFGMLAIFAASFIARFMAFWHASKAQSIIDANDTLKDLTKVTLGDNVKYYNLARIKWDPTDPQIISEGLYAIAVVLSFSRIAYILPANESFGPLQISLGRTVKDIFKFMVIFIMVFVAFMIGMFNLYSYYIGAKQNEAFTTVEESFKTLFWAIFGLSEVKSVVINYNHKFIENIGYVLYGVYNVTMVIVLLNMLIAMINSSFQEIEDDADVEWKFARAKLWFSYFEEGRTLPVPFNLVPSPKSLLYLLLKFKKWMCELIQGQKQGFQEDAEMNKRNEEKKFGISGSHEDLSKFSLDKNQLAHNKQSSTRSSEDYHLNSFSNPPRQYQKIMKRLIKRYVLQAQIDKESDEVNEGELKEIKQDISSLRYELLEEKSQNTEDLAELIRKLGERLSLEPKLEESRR
TRPC4 act – activators of mouse TRPC4 channel; Q9QUQ5; HEK293 TRPC4beta/mu-opioid, Fluo4 calcium fluorescence; hits give high values; B-score at 10 µM; 310,000 tested, 0.49% active;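 active means B-score above 5 SD of library B-scores, and initial fluorescence ratio not above library mean plus 5 SD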;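 further: positive B-score marks a calcium rise read as TRPC4 activation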
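System – HEK293 cells stably co-expressing mouse TRPC4beta and mu-opioid receptor · Signal – Fluo4 calcium-sensitive dye fluorescence, kinetic, 1 Hz baseline · Benchmarks – buffer (low) and maximal DAMGO (high) · Read-out – B score of integrated fluorescence ratio per well · Incubation – dye loading 45 min room temperature, 110 s kinetic read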
TRPC6 act – activates the mouse TRPC6 cation channel; Q61143; HEK293-TRPC6 membrane potential dye fluorescence; hits give high values; B-score at 10 µM; 310,000 tested, 0.13% active; AID 2550;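 active means B-score of the integrated fluorescence ratio above library mean plus 3 SD, and starting fluorescence ratio within library mean plus 5 SD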;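 further: higher score means more depolarization so channel activation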
TRPC4 potent – allosteric potentiators of mouse TRPC4 channel; Q9QUQ5; HEK293 TRPC4beta/mu-opioid, DAMGO EC20, Fluo-4 Ca2+ flux; hits give high values; B-score at 10 µM; 310,000 tested, 0.42% active;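 active means B-score of calcium response area above 5 SD of library B-scores, with initial fluorescence ratio within 5 SD of library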;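 further: B-score of integrated fluorescence ratio over time as area under calcium response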
HEK293 TRPC6 ctr – counter-screen for TRPC6 modulators: effect in parental HEK293 cells | shares compounds with TRPC6 inh | membrane potential dye fluorescence | membrane potential signal change, % at 10 µM | 2,400 tested, 51% active | AID 488924;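 active means membrane potential signal moves up or down beyond 5 SD from buffer-only wells, on both duplicate plates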
HEK293 MPD ctr 2 – second counter-screen for TRPC6 modulators: effect in parental HEK293 cells. shares compounds with TRPC6 inh. 2,400 tested, 14% active. AID 488926. inhibition, % at 10 µM. membrane potential dye fluorescence; after compound, maximal acetylcholine stimulation;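 active means membrane potential signal drops by more than 5 SD from the mean control signal, in both duplicate plates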;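 further: plate controls were acetylcholine ECmax control wells for no effect and buffer only wells for full effect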
TRPC4 ctr mod – mouse TRPC4 off-target activity of TRPC6 modulators; shares compounds with TRPC6 inh; HEK293 TRPC4/mu-opioid, membrane potential fluorescence; percent change from control (negative = decrease, positive = increase), % at 10 µM; 2,400 tested, 69% active;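 active means membrane potential signal moved up or down beyond 5 SD of buffer control wells, in both duplicate plates, actives on both sides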;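 further: plate controls were assay buffer wells for no effect and DAMGO maximal-effect wells for full effect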
TRPC4/MOR inh 2 – mouse TRPC4 off-target activity of TRPC6 modulators, second screen | shares compounds with TRPC6 inh | HEK293 TRPC4/mu-opioid, membrane potential dye fluorescence; stimulated with maximal-effect DAMGO | 2,400 tested, 55% active | inhibition, % at 10 µM;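 active means drop in membrane potential signal beyond 5 SD of the control wells in both duplicate plates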;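 further: TRPC4 counter screen for TRPC6 hits run under conditions tuned for TRPC6 not TRPC4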
TRPC6 block conf – confirmation of mouse TRPC6 inhibitors; inhibition, % at 10 µM; HEK293-TRPC6, membrane potential dye, ACh-evoked depolarization; 3,300 tested, 43% active; shares compounds with TRPC6 inh; AID 488960;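 active means fluorescence ratio falls more than 5 SD below the full-stimulation control mean, in both duplicate runs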;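 further: integrated fluorescence ratio of peak minus minimum over baseline after agonist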
TRPC6 act conf – confirmation of mouse TRPC6 activators; HEK293-TRPC6 membrane potential dye fluorescence, FDSS; activation, % at 10 µM; shares compounds with TRPC6 inh; 2,800 tested, 11% active;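 active means ratio signal rise beyond 5 SD above unstimulated control wells' mean, seen in both duplicate runs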;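 further: plate controls were buffer EC0 wells for no effect and acetylcholine ECmax response for full effect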
An asterisk follows results filed as active; i = inactive; nt = no result shown.

SMILES | TRPC4 inh | TRPC6 inh | TRPC4 act | TRPC6 act | TRPC4 potent | HEK293 TRPC6 ctr | HEK293 MPD ctr 2 | TRPC4 ctr mod | TRPC4/MOR inh 2 | TRPC6 block conf | TRPC6 act conf
O=C(Nc1ccc([N+](=O)[O-])cn1)C1CC1 | i | i | i | i | i | nt | nt | nt | nt | nt | nt
CCc1noc(C)c1C(=O)NC1CC(C)(C)Cc2c1cnn2-c1ccccc1 (stereo not drawn) | i | i | i | i | i | nt | nt | nt | nt | nt | nt
O=C(CNC(=S)N(CCCN1CCOCC1)Cc1cccs1)N1CCCCCC1 | i | i | i | i | i | nt | nt | nt | nt | nt | nt
CCc1ccc(NC(=O)C2=CC(c3ccc(OC)c(OC)c3)=NS(=O)(=O)N2C)cc1 | i | -5.74* | i | i | i | i | i | -17.5%* | 65.5%* | i | i
CC1CC(OC(=O)C(O)c2ccccc2)CC(C)(C)N1C (stereo not drawn) | i | -5.7* | i | i | i | i | i | 8.5%* | i | 56.5%* | i
Cc1cc(NCCN(C)C)n2nc(-c3cccs3)cc2n1 | i | -6.8* | i | i | i | -272.0%* | i | -52.0%* | 48.5%* | i | i
O=C(NC1CCCCC1)C(c1ccc(F)cc1)N(CCN1CCOCC1)C(=O)c1ccc(-c2ccccc2)[nH]1 (stereo not drawn) | i | i | i | i | i | nt | nt | nt | nt | nt | nt
CCOc1cc2c(C#N)c(N3CCNCC3)nc(N)c2c(N)n1 | i | -5.88* | i | i | 12* | -193.5%* | i | -25.0%* | i | 37.5%* | i
CNCCCOc1cccc(OC(C)C)c1 | i | i | i | i | i | nt | nt | nt | nt | nt | nt
CC1=NN(C(N)=S)C(=O)C1N=Nc1cccc([N+](=O)[O-])c1 (stereo not drawn) | i | -5.26* | i | i | i | i | i | i | i | i | i
O=C(CSC1=NS(=O)(=O)c2ccccc2N1)Nc1nccs1 | i | i | i | i | i | nt | nt | nt | nt | nt | nt
S=C1NC[C@H](CC2CCCCC2)N1CC1CCCCC1 | i | i | i | i | i | nt | nt | nt | nt | nt | nt
CC(C)N(NC(=O)c1cccc2ccccc12)C(C)C | i | i | i | i | i | nt | nt | nt | nt | nt | nt
CN1CCN(c2ccccc2/C=C2/C(=O)Nc3ccccc32)CC1 | i | -4.99* | i | i | i | 120.5%* | i | 46.0%* | 72.0%* | i | nt
N#C/C(=C\c1ccc(N2CCOCC2)o1)C(=O)NCCc1ccccc1 | i | i | i | 13.7* | i | 774.0%* | 135.0%* | 129.0%* | i | i | 95.5%*
O=C(NNC1=C(C(=O)C(F)(F)F)CCC1)c1cccc(O)c1 | i | i | i | i | i | nt | nt | nt | nt | nt | nt
